# Assay results gathered from unrelated publications.
# Compare with care: the assays were run in different laboratories.
# Read-out: cell growth or viability
Compound,cell line,assay,setting,IC50
CCn1c2ccccc2c2cc(C3CC(c4cc5cccc(OC)c5oc4=O)=NN3c3ccccc3)ccc21 (stereo not drawn),NRK-52E,MTT,24 h,70.4 µM
CC(C)C[C@H](NC(=O)[C@H](Cc1ccccc1)NC(=O)c1cnccn1)B(O)O,KG-1,ATP luminescence,,0.0048 µM
CC(=O)O[C@H]1C(=O)[C@@]2(C)[C@H]([C@H](OC(=O)c3ccccc3)[C@]3(O)C[C@H](OC(=O)[C@H](O)[C@@H](NC(=O)c4ccccc4)c4ccccc4)C(C)=C1C3(C)C)[C@]1(OC(C)=O)CO[C@@H]1C[C@@H]2O,CT26,,,2 µg/mL
Cc1cc(Nc2ncc(Cl)c(Nc3ccccc3S(=O)(=O)C(C)C)n2)c(OC(C)C)cc1C1CCNCC1,Rh18,,72 h,2.34 µM
CCn1c2ccccc2c2cc(C3CC(c4cc5ccccc5oc4=O)=NN3c3ccccc3)ccc21 (stereo not drawn),NRK-52E,MTT,24 h,103 µM
CC1=C(O)C(=O)C=C2C1=CC=C1[C@@]2(C)CC[C@@]2(C)[C@@H]3C[C@](C)(C(=O)OCCCCCCCCO)CC[C@]3(C)CC[C@]12C,Bel-7402,MTT,48 h,1.16 µM
Cn1cc(C(c2cccc(/C=C/C(=O)O)c2)c2cn(C)c3ccccc23)c2ccccc21,KG-1,,48 h,> 20 µM
CC(=O)OCCOC(=O)[C@]1(C)CC[C@]2(C)CC[C@]3(C)C4=CC=C5C(=CC(=O)C(O)=C5C)[C@]4(C)CC[C@@]3(C)[C@@H]2C1,Bel-7402,MTT,48 h,0.59 µM
CCn1c2ccccc2c2cc(C3CC(c4cc5c(ccc6ccccc65)oc4=O)=NN3C(C)=O)ccc21 (stereo not drawn),NRK-52E,MTT,24 h,81.3 µM
Cc1cccc2c(C(c3ccc(/C=C/C(=O)O)s3)c3c[nH]c4c(C)cccc34)c[nH]c12,KG-1,,48 h,> 5 µM
CCn1c2ccccc2c2cc(C3CC(c4cc5cccc(OC)c5oc4=O)=NN3c3ccc(C)cc3)ccc21 (stereo not drawn),NRK-52E,MTT,24 h,52 µM
Cn1cc(C(c2ccc(/C=C/C(=O)O)s2)c2cn(C)c3ccccc23)c2ccccc21,KG-1,,48 h,> 20 µM
Nc1ncc(-c2cnn(C3CCNCC3)c2)cc1-c1nnc(CC2CC2)o1,MOLM-13,trypan blue,72 h,0.184 µM
CC1=C(O)C(=O)C=C2C1=CC=C1[C@@]2(C)CC[C@@]2(C)[C@@H]3C[C@](C)(C(=O)OCCCBr)CC[C@]3(C)CC[C@]12C,Bel-7402,MTT,48 h,0.72 µM
CCn1c2ccccc2c2cc(C3CC(c4cc5ccccc5oc4=O)=NN3c3ccc(C)cc3)ccc21 (stereo not drawn),NRK-52E,MTT,24 h,83.2 µM
COc1cc(Nc2nccc(-c3cnn4nc(OC)ccc34)n2)cc(C(F)(F)F)c1,KG-1,ATP luminescence,,0.86 µM
CC1=C(O)C(=O)C=C2C1=CC=C1[C@@]2(C)CC[C@@]2(C)[C@@H]3C[C@](C)(C(=O)OCCCOc4ccccc4)CC[C@]3(C)CC[C@]12C,Bel-7402,MTT,48 h,1.33 µM
CCn1c2ccccc2c2cc(C3CC(c4cc5cccc(OC)c5oc4=O)=NN3C(C)=O)ccc21 (stereo not drawn),NRK-52E,MTT,24 h,97.9 µM
C[C@@H](Oc1cc(-c2cnn(C3CCNCC3)c2)cnc1N)c1c(Cl)ccc(F)c1Cl,Rh18,,72 h,0.55 µM
CCn1c2ccccc2c2cc(C3CC(c4cc5ccccc5oc4=O)=NN3C(N)=O)ccc21 (stereo not drawn),NRK-52E,MTT,24 h,28.4 µM
FC(F)(F)c1ccc(C(c2c[nH]c3ccccc23)c2c[nH]c3ccccc23)cc1,KG-1,,48 h,15 µM
CC1=C(O)C(=O)C=C2C1=CC=C1[C@@]2(C)CC[C@@]2(C)[C@@H]3C[C@](C)(C(=O)OCCCCCCO)CC[C@]3(C)CC[C@]12C,Bel-7402,MTT,48 h,1.22 µM
CCCON(Cc1ccc(C(=O)NO)cc1)C(=O)Nc1ccc(N(C)C)cc1,MOLM-13,ATP luminescence,72 h,7.19 µM
CCn1c2ccccc2c2cc(C3CC(c4cc5c(ccc6ccccc65)oc4=O)=NN3c3ccccc3)ccc21 (stereo not drawn),NRK-52E,MTT,24 h,122 µM
COc1cc2nccc(Oc3ccc(NC(=O)C4(C(=O)Nc5ccc(F)cc5)CC4)cc3)c2cc1OC,Rh18,,72 h,5.75 µM
Cc1ccc2c(c1)c(C(c1ccc(/C=C/C(=O)O)s1)c1cn(C(C)C)c3ccc(C)cc13)cn2C(C)C,KG-1,,48 h,> 5 µM
COCCCOC(=O)[C@]1(C)CC[C@]2(C)CC[C@]3(C)C4=CC=C5C(=CC(=O)C(O)=C5C)[C@]4(C)CC[C@@]3(C)[C@@H]2C1,Bel-7402,MTT,48 h,0.81 µM
CC(C)[C@H](N)C(=O)N1CCC[C@H]1B(O)O,MOLM-13,ATP luminescence,48 h,0.12 µM
O=C(O)/C=C/c1cccc(C(c2c[nH]c3ccccc23)c2c[nH]c3ccccc23)c1,KG-1,,48 h,> 20 µM
COC(=O)N[C@@H](C)CNc1nccc(-c2cn(C(C)C)nc2-c2cc(Cl)cc(NS(C)(=O)=O)c2F)n1,Malme-3M,,,0.0039 µM
